Experimental data taken from ChEMBL document CHEMBL2146441, “2,6-Disubstituted imidazo[2,1-b][1,3,4]thiadiazoles: search for anticancer agents” (2012).

Legend:
Assay type in all cases: functional
[1] = test system: SK-MEL-28; test: Cytotoxicity against human SK-MEL-28 cells assessed as cell growth at 10^-5 M after 48 hrs by SRB assay; conditions: SK-MEL-28, 48 h, read-out: Activity
[2] = test system: DU-145; test: Cytotoxicity against human DU145 cells assessed as cell growth at 10^-4 M after 48 hrs by SRB assay; conditions: DU-145, 48 h, read-out: Activity
Method in brief: (§1)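 NCI-60 screen: lines kept in RPMI 1640 with 5% FBS, seeded at 5000–40,000 cells/well by doubling time, preincubated 24 h at 37 °C in 5% CO2. Time-zero plates TCA-fixed at drug addition. DMSO stocks diluted in medium, 48 h exposure. Fixation in cold TCA (final 10% adherent, 16% suspension), 0.4% SRB stain, solubilised in 10 mM Tris base, A515. Percent growth computed against control and time-zero.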

[3] = test system: SF-539; test: Cytotoxicity against human SF539 cells assessed as cell growth at 10^-4 M after 48 hrs by SRB assay; conditions: SF-539, 48 h, read-out: Activity
[4] = test system: MDA-MB-231; test: Cytotoxicity against human MDA-MB-231 cells assessed as cell growth at 10^-5 M after 48 hrs by SRB assay; conditions: MDA-MB-231, 48 h, read-out: Activity
[5] = test system: Malme-3M; test: Cytotoxicity against human MALME-3M cells assessed as cell growth at 10^-5 M after 48 hrs by SRB assay; conditions: read-out: Activity
[6] = Cytotoxicity against human Hs 578T cells assessed as cell growth at 10^-7 M after 48 hrs by SRB assay; conditions: read-out: Activity
Method in brief: (§2)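 NCI-60 five-dose screen. Cells were grown in RPMI 1640 with 5% FBS and seeded at 5000–40,000 cells/well according to doubling time. They were pre-incubated 24 h at 37 °C in 5% CO₂, and time-zero (Tz) plates were TCA-fixed at drug addition. Five 10-fold dilutions of DMSO stock were applied for 48 h. Read-out was SRB staining, 515 nm absorbance, with percent growth calculated versus Tz and untreated control.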

[7] = test system: SF-295; test: Cytotoxicity against human SF295 cells assessed as cell growth at 10^-7 M after 48 hrs by SRB assay; conditions: SF-295, 48 h, read-out: Activity
[8] = test system: HCT-116; test: Cytotoxicity against human HCT116 cells assessed as cell growth at 10^-8 M after 48 hrs by SRB assay; conditions: HCT-116, 48 h, read-out: Activity; method in brief: as §2
[9] = test system: OVCAR-8; test: Growth inhibition of human OVCAR8 cells after 48 hrs by SRB assay; conditions: OVCAR-8, 48 h; for CC50: read-out: LC50 (the source's name)
Method in brief: (§3)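 Adherent NCI-60 lines grown in RPMI 1640 with 5% FBS, seeded at 5000–40,000 cells/well, and preincubated 24 h at 37 °C, 5% CO2. Compound, stocked in DMSO, given either once at 10^-5 M or at five 10-fold dilutions for 48 h. Cells fixed with cold TCA (final 10%), stained with 0.4% SRB, and read at 515 nm. GI50 taken as 50% reduction in net protein increase versus time-zero and control plates.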

[10] = test system: DU-145; test: Cytotoxicity against human DU145 cells assessed as cell growth at 10^-6 M after 48 hrs by SRB assay; conditions: DU-145, 48 h, read-out: Activity; method in brief: as §1
[11] = test system: U-251; test: Cytotoxicity against human U251 cells assessed as cell growth at 10^-8 M after 48 hrs by SRB assay; conditions: U-251, 48 h, read-out: Activity
[12] = test system: NCI-H522; test: Cytotoxicity against human NCI-H522 cells assessed as cell growth at 10^-6 M after 48 hrs by SRB assay; conditions: NCI-H522, 48 h, read-out: Activity
[13] = test system: SNB-75; test: Cytotoxicity against human SNB75 cells assessed as cell growth at 10^-5 M after 48 hrs by SRB assay; conditions: SNB-75, 48 h, read-out: Activity
[14] = test system: SK-MEL-28; test: Growth inhibition of human SK-MEL-28 cells after 48 hrs by SRB assay; conditions: SK-MEL-28, 48 h; for CC50: read-out: LC50 (the source's name); method in brief: as §3
[15] = test system: HT-29; test: Growth inhibition of human HT-29 cells after 48 hrs by SRB assay; conditions: HT-29, 48 h; method in brief: as §3
[16] = test system: OVCAR-5; test: Cytotoxicity against human OVCAR5 cells assessed as cell growth at 10^-5 M after 48 hrs by SRB assay; conditions: OVCAR-5, 48 h, read-out: Activity
[17] = test system: NCI-H522; test: Cytotoxicity against human NCI-H522 cells assessed as cell growth at 10^-5 M after 48 hrs by SRB assay; conditions: NCI-H522, 48 h, read-out: Activity
[18] = test system: HCC 2998; test: Cytotoxicity against human HCC2998 cells assessed as cell growth at 10^-6 M after 48 hrs by SRB assay; conditions: HCC 2998, 48 h, read-out: Activity; method in brief: as §2
[19] = test system: HCC 2998; test: Cytotoxicity against human HCC2998 cells assessed as cell growth at 10^-5 M after 48 hrs by SRB assay; conditions: HCC 2998, 48 h, read-out: Activity; method in brief: as §2
[20] = test system: UACC-257; test: Cytotoxicity against human UACC257 cells assessed as cell growth at 10^-8 M after 48 hrs by SRB assay; conditions: UACC-257, 48 h, read-out: Activity
[21] = test system: IGROV-1; test: Cytotoxicity against human IGROV1 cells assessed as cell growth at 10^-8 M after 48 hrs by SRB assay; conditions: IGROV-1, 48 h, read-out: Activity
[22] = test system: Malme-3M; test: Cytotoxicity against human MALME-3M cells assessed as cell growth at 10^-4 M after 48 hrs by SRB assay; conditions: read-out: Activity
[23] = test system: HCC 2998; test: Cytotoxicity against human HCC2998 cells assessed as cell growth at 10^-7 M after 48 hrs by SRB assay; conditions: HCC 2998, 48 h, read-out: Activity; method in brief: as §2
[24] = test system: RXF 393; test: Growth inhibition of human RXF393 cells after 48 hrs by SRB assay; conditions: RXF 393, 48 h; method in brief: as §3
[25] = test system: IGROV-1; test: Cytotoxicity against human IGROV1 cells assessed as cell growth at 10^-7 M after 48 hrs by SRB assay; conditions: IGROV-1, 48 h, read-out: Activity
[26] = test system: MDA-MB-231; test: Cytotoxicity against human MDA-MB-231 cells assessed as cell growth at 10^-8 M after 48 hrs by SRB assay; conditions: MDA-MB-231, 48 h, read-out: Activity
[27] = test system: UACC-257; test: Cytotoxicity against human UACC257 cells assessed as cell growth at 10^-5 M after 48 hrs by SRB assay; conditions: UACC-257, 48 h, read-out: Activity
[28] = test system: HCC 2998; test: Growth inhibition of human HCC2998 cells after 48 hrs by SRB assay; conditions: HCC 2998, 48 h; method in brief: as §3
[29] = test system: SW-620; test: Cytotoxicity against human SW620 cells assessed as cell growth at 10^-8 M after 48 hrs by SRB assay; conditions: SW-620, 48 h, read-out: Activity
[30] = test system: NCI-H322M; test: Cytotoxicity against human NCI-H322M cells assessed as cell growth at 10^-7 M after 48 hrs by SRB assay; conditions: read-out: Activity
[31] = test system: SF-539; test: Growth inhibition of human SF539 cells after 48 hrs by SRB assay; conditions: SF-539, 48 h; method in brief: as §3

Work on `COc1ccc(-c2nn3cc(-c4ccc(O)cc4O)nc3s2)cc1` yielded a growth at 10 µM [1] of 3%, a growth at 100 µM [2] of 2% and a growth at 100 µM [3] of -47%. For the same compound, the growth at 10 µM [4] was -54%, the growth at 10 µM [5] was -30% and the growth at 0.1 µM [6] was 93%. For the same compound, the growth at 0.1 µM [7] was 90%, the growth at 0.01 µM [8] was 94% and the GI50 [9] was 2.63 µM. For the same compound, the TGI [9] was over 100 µM, the CC50 [9] was over 100 µM and the growth at 1 µM [10] was 91%. The growth at 0.01 µM [11] was 97%, the growth at 1 µM [12] was 69% and the growth at 10 µM [13] was -66%. It also gave a GI50 [14] of 2.14 µM, a TGI [14] of 12.4 µM and a CC50 [14] of over 100 µM. The GI50 [15] was 2.95 µM, the LC50 (concentration killing 50% of cells) [15] was over 100 µM and the TGI [15] was 20.2 µM. For the same compound, the growth at 10 µM [16] was 20%, the growth at 10 µM [17] was 1% and the growth at 1 µM [18] was 78%. For the same compound, the growth at 10 µM [19] was 34%, the growth at 0.01 µM [20] was 92% and the growth at 0.01 µM [21] was 96%. It also gave a growth at 100 µM [22] of -28%, a growth at 0.1 µM [23] of 94% and a GI50 [24] of 1.09 µM. It also gave an LC50 [24] of 5.74 µM, a TGI [24] of 2.5 µM and a growth at 0.1 µM [25] of 94%. It also gave a growth at 0.01 µM [26] of 99%, a growth at 10 µM [27] of 36% and a GI50 [28] of 4.37 µM. It also gave an LC50 (concentration causing 50% net cell kill) [28] of over 100 µM, a TGI [28] of 84.4 µM and a growth at 0.01 µM [29] of 97%. For the same compound, the growth at 0.1 µM [30] was 83%, the GI50 [31] was 1.83 µM and the TGI [31] was 3.47 µM.

For `COc1ccc(-c2nn3cc(-c4cccc(N)c4)nc3s2)cc1`, the growth at 10 µM [1] was 28%, the growth at 100 µM [2] was -41% and the growth at 100 µM [3] was -68%. It also gave a growth at 10 µM [4] of 5%, a growth at 10 µM [5] of -16% and a growth at 0.1 µM [6] of 84%. For the same compound, the growth at 0.1 µM [7] was 87%, the growth at 0.01 µM [8] was 99% and the GI50 [9] was 4.97 µM. It also gave a TGI [9] of 23 µM, a CC50 [9] of 89.9 µM and a growth at 1 µM [10] of 93%. The growth at 0.01 µM [11] was 106%, the growth at 1 µM [12] was 60% and the growth at 10 µM [13] was -24%. The GI50 [14] was 3.76 µM, the TGI [14] was 26 µM and the CC50 [14] was over 100 µM. For the same compound, the GI50 [15] was 4.27 µM, the LC50 (concentration killing 50% of cells) [15] was over 100 µM and the TGI [15] was 23.2 µM. The growth at 10 µM [16] was 47%, the growth at 10 µM [17] was 13% and the growth at 1 µM [18] was 84%. It also gave a growth at 10 µM [19] of 51%, a growth at 0.01 µM [20] of 100% and a growth at 0.01 µM [21] of 102%. The growth at 100 µM [22] was -66%, the growth at 0.1 µM [23] was 96% and the GI50 [24] was 1.38 µM. For the same compound, the LC50 [24] was 20.9 µM, the TGI [24] was 4.66 µM and the growth at 0.1 µM [25] was 93%. For the same compound, the growth at 0.01 µM [26] was 85%, the growth at 10 µM [27] was 63% and the GI50 [28] was 1.08 µM. For the same compound, the LC50 (concentration causing 50% net cell kill) [28] was over 100 µM, the TGI [28] was over 100 µM and the growth at 0.01 µM [29] was 95%. For the same compound, the growth at 0.1 µM [30] was 95%, the GI50 [31] was 2.51 µM and the LC50 [31] was 48 µM. For the same compound, the TGI [31] was 7.83 µM.
